An excerpt weighted towards active compounds, which were near 3.7% of everything screened.
KCNK9 inh – blocks the human KCNK9 two-pore domain potassium channel | HEK293 KCNK9, FluxOR thallium flux fluorescence; stronger effect = lower value | B-score at 10 µM | actives 1.2% (n = 310,000);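 active = ratio B-score over 3 SD below the library mean, with starting fluorescence within 5 SD of its mean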;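 note: negative B-score means less thallium flux so channel inhibition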
KCNK3 inh – human KCNK3 channel inhibition, primary screen; CHO-KCNK3 thallium flux, FluxOR fluorescence; stronger effect = lower value; B-score at 10 µM; O14649; AID 602410; actives 0.84% (n = 340,000);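 active = B-score under library mean minus 4 SD, starting fluorescence ratio at most library mean plus 5 SD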;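 note: more negative B-score means stronger inhibition of thallium flux through KCNK3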
hERG rescue – hERG (human) protection from proarrhythmic block. AID 1511. CHO-hERG, FluxOR thallium flux, dofetilide IC70 present. activation (rescue from dofetilide block), less the hit threshold, % at 10 µM. actives 0.51% (n = 310,000). Q12809;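 active = activation above the mean of controls blocked by dofetilide plus 5 SD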;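 note: thallium influx through hERG after potassium depolarization seen as dye fluorescence rise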
Kir21 block – Kir2.1 (mouse) channel inhibition | actives 0.85% (n = 310,000) | HEK293-Kir2.1, FluxOR thallium flux fluorescence; stronger effect = lower value | P35561 | B-score at 10 µM | AID 1672;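 active = fluorescence ratio B-score at or below minus 3 SD of library scores, with starting-brightness B-score within 2 SD, cut at about -4.2 in these data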;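 note: channel flux triggered by added potassium and thallium sulfate stimulus; B-score of peak minus minimum fluorescence over baseline after thallium stimulus; more negative B-score means stronger Kir2.1 block with less thallium influx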
Target sequence (P35561 whole entry, looked up): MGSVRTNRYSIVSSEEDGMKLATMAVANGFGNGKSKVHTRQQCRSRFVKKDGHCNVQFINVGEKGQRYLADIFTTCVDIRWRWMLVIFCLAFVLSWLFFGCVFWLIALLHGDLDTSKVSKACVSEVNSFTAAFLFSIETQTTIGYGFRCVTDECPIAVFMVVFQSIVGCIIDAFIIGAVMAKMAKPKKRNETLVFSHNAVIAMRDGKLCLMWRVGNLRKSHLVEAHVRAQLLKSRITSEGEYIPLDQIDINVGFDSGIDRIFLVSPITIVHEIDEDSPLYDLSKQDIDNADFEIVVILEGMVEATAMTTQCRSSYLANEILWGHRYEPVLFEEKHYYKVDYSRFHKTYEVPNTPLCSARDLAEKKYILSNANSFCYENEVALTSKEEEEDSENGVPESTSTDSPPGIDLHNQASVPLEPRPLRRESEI
KCNQ1 pot – potentiates or activates the human KCNQ1 potassium channel; P51787; CHO-K1 KCNQ1, thallium flux FluxOR fluorescence; stronger effect = higher value; B-score at 10 µM; actives 0.35% (n = 310,000);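 active = fluorescence ratio B-score, a plate-corrected score, at least three library SD, with initial intensity B-score within 5 SD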
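Doses: Single concentration per compound, DMSO matched to controls | Test system: KCNQ1-transfected CHO-K1 cells | Timing: 90 min dye loading and 20 min compound exposure, both at room temperature | Measured by: Kinetic FluxOR thallium fluorescence, 10-s 1-Hz baseline, 110-s post-stimulus read | Medium: Assay buffer with matched DMSO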
KCNQ1 inh – human KCNQ1 channel inhibition; actives 1.3% (n = 310,000); CHO-K1 KCNQ1, FluxOR thallium flux fluorescence; stronger effect = higher value; B-score at 10 µM; P51787;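 active = compounds whose thallium flux B-score, printed positive for inhibition, exceeds three library SD while starting fluorescence stays within three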;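 note: channel opened by potassium depolarization with thallium stimulus after 20 min compound exposure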
KCNK3 inh conf – confirmation of human KCNK3 two-pore domain potassium channel inhibitors | ratio percent of control, % at 10 µM | shares compounds with KCNK3 inh | CHO-KCNK3 thallium flux, FluxOR fluorescence; 0% buffer, 100% carvedilol maximal block | actives 99% (n = 2,400) | AID 651638;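 active = ratio percent of control, averaged over triplicates, above buffer control mean plus 5 SD, cut at about 64% in these data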;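 note: ratio is the fluorescence rise from min to max over baseline after thallium stimulus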
KCNK3 uninduced – counter-screen for KCNK3 inhibitors: effect in non-induced cells; shares compounds with KCNK3 inh; actives 40% (n = 2,400); thallium flux ratio (lower = more inhibition) at 10 µM; AID 651747; non-induced KCNK3 parental cells, FluxOR thallium flux; stronger effect = lower value;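 active = thallium flux ratio, averaged over three wells, more than 5 SD below the buffer control mean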;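 note: host cells are CHO cells without KCNK3 induction; ratio is peak minus trough fluorescence over baseline then normalized to buffer controls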
* hit, by the source's call.

How did Cc1ccnc(NS(=O)(=O)c2ccc(NC(=O)CSc3nc(-c4ccccc4)cc(=O)[nH]3)cc2)n1 do in these assays?
KCNK9 inh: inactive; KCNK3 inh: inactive; hERG rescue: 0.3; Kir21 block: 0.01; KCNQ1 pot: inactive; KCNQ1 inh: inactive

How did Cc1nonc1C1CCCN1Cc1cn[nH]c1-c1ccc(-c2ccccc2)cc1 (stereo not given) do in these assays?
KCNK9 inh: -7.03*; KCNK3 inh: -8.89*; hERG rescue: -9.6; Kir21 block: 0.59; KCNQ1 pot: inactive; KCNQ1 inh: inactive; KCNK3 inh conf: 102.3*; KCNK3 uninduced: inactive

What do the screens show for `C=CCn1c(SCC(=O)N2CCN(C(=O)c3ccco3)CC2)nc2sc(CC)cc2c1=O`?
KCNK9 inh: inactive; KCNK3 inh: -10.7*; hERG rescue: -16.1; Kir21 block: 0.13; KCNQ1 pot: inactive; KCNQ1 inh: inactive; KCNK3 inh conf: 120.3*; KCNK3 uninduced: 0.146*

Results for CC(C)N(Cc1ccccc1)C(=S)NC1CCCCC1 ?
KCNK9 inh: inactive; KCNK3 inh: -8.86*; hERG rescue: -9.8; Kir21 block: -5.42*; KCNQ1 pot: inactive; KCNQ1 inh: inactive; KCNK3 inh conf: 111.3*; KCNK3 uninduced: inactive

Results for CCN1CCN(C(=O)c2cc3nc(-c4ccccc4)cc(C(F)(F)F)n3n2)CC1 ?
KCNK9 inh: inactive; KCNK3 inh: -8.7*; hERG rescue: -5.8; Kir21 block: 0.37; KCNQ1 pot: inactive; KCNQ1 inh: inactive; KCNK3 inh conf: 0.0; KCNK3 uninduced: inactive

Results for CCOc1cc(S(=O)(=O)N2CCN(C(=O)c3ccco3)CC2)ccc1F ?
KCNK9 inh: inactive; KCNK3 inh: inactive; hERG rescue: -4.1; Kir21 block: -0.05; KCNQ1 pot: inactive; KCNQ1 inh: inactive

What do the screens show for `Cc1cccc2c(=O)c(Br)c(C)n(Cc3ccccc3)c12`?
KCNK9 inh: -7.8*; KCNK3 inh: -8.91*; hERG rescue: -11.9; Kir21 block: -0.43; KCNQ1 pot: inactive; KCNQ1 inh: inactive; KCNK3 inh conf: 105.3*; KCNK3 uninduced: inactive

Results for Cc1cnccc1CN(C)Cc1cn(C)nc1-c1ccc(Oc2ccccc2)cc1 ?
KCNK9 inh: inactive; KCNK3 inh: -10.1*; hERG rescue: -20.6; Kir21 block: -2.31; KCNQ1 pot: inactive; KCNQ1 inh: inactive; KCNK3 inh conf: 118.0*; KCNK3 uninduced: 0.155*

What do the screens show for `CCOC(=O)Nc1sc(C)nc1-c1ccccc1`?
KCNK9 inh: inactive; KCNK3 inh: inactive; hERG rescue: -3.6; Kir21 block: 1.07; KCNQ1 pot: inactive; KCNQ1 inh: inactive

Results for CCC(C)c1ccc(NC(=O)C2CC3CCC2C3)cc1 (stereo not given) ?
KCNK9 inh: -6.58*; KCNK3 inh: -9.44*; hERG rescue: -8.8; Kir21 block: 0.01; KCNQ1 pot: inactive; KCNQ1 inh: inactive; KCNK3 inh conf: 116.3*; KCNK3 uninduced: inactive

What do the screens show for `Cc1onc(-c2ccccc2)c1C(=O)OCCOc1ccc([N+](=O)[O-])cc1[N+](=O)[O-]`?
KCNK9 inh: inactive; KCNK3 inh: -10.2*; hERG rescue: -13.2; Kir21 block: -1; KCNQ1 pot: inactive; KCNQ1 inh: inactive; KCNK3 inh conf: 92.0*; KCNK3 uninduced: inactive

How did CCC(C)Oc1cccc(C(=O)Nc2ccccc2N2CCOCC2)c1 (stereo not given) do in these assays?
KCNK9 inh: inactive; KCNK3 inh: -9.82*; hERG rescue: -15.8; Kir21 block: 1.43; KCNQ1 pot: inactive; KCNQ1 inh: inactive; KCNK3 inh conf: 125.0*; KCNK3 uninduced: 0.149*

How did CCCN1C(=O)/C(=C/c2c(N3CCNC(=O)C3CC(=O)OCC)nc3c(C)cccn3c2=O)SC1=S (stereo not given) do in these assays?
KCNK9 inh: inactive; KCNK3 inh: inactive; hERG rescue: -39.3; Kir21 block: -3.26; KCNQ1 pot: inactive; KCNQ1 inh: inactive

Results for CCn1c(=O)c([N+](=O)[O-])c(NCCN(C)C)c2ccccc21 ?
KCNK9 inh: inactive; KCNK3 inh: inactive; hERG rescue: -9.5; Kir21 block: 1.22; KCNQ1 pot: inactive; KCNQ1 inh: inactive

What do the screens show for `COc1ccc(/C=C/C(=O)c2ccc([N+](=O)[O-])o2)cc1`?
KCNK9 inh: inactive; KCNK3 inh: -10.7*; hERG rescue: -12.4; Kir21 block: 0.29; KCNQ1 pot: inactive; KCNQ1 inh: inactive; KCNK3 inh conf: 99.0*; KCNK3 uninduced: inactive

What do the screens show for `Cc1ccc(S(=O)(=O)C2(C(=O)N3CCN(c4ccccc4F)CC3)CC2)cc1`?
KCNK9 inh: inactive; KCNK3 inh: inactive; hERG rescue: -4.5; Kir21 block: -1.07; KCNQ1 pot: inactive; KCNQ1 inh: inactive

What do the screens show for `O=C(COc1ccc2ccccc2c1Br)Nc1ccncc1`?
KCNK9 inh: inactive; KCNK3 inh: inactive; hERG rescue: -3.7; Kir21 block: -2.53; KCNQ1 pot: inactive; KCNQ1 inh: inactive

What do the screens show for `CC[C@]12c3[nH]c4cc(CCC(=O)N(C)C)ccc4c3CCN1C(=O)[C@@H](CC(=O)NCc1cccc(C(F)(F)F)c1)C[C@@H]2C(=O)N1CCN(C(=O)C2CC2)CC1`?
KCNK3 inh: inactive

What do the screens show for `COc1ccc(CCNc2cc(C)nc3c(-c4ccccc4)cnn23)cc1OC`?
KCNK9 inh: inactive; KCNK3 inh: inactive; hERG rescue: -1.2; Kir21 block: -0.03; KCNQ1 pot: inactive; KCNQ1 inh: inactive

What do the screens show for `CC1CCN(C(=O)CCC(=O)N2CC(C)Oc3ccccc32)CC1` (stereo not given)?
KCNK9 inh: inactive; KCNK3 inh: inactive; hERG rescue: -9.0; Kir21 block: 0.29; KCNQ1 pot: inactive; KCNQ1 inh: inactive

How did O=C(Cc1ccccc1)Nc1ccnn1C1CCN(Cc2nccs2)CC1 do in these assays?
KCNK9 inh: inactive; KCNK3 inh: inactive; hERG rescue: -3.9; Kir21 block: 0.27; KCNQ1 pot: inactive; KCNQ1 inh: inactive

How did COc1ccc(C(=O)c2cnc3ccccc3c2-c2ccccc2)cc1 do in these assays?
KCNK9 inh: inactive; KCNK3 inh: -9.24*; hERG rescue: -9.3; Kir21 block: 0.17; KCNQ1 pot: inactive; KCNQ1 inh: inactive; KCNK3 inh conf: 112.0*; KCNK3 uninduced: inactive

Bioassay records from PubChem.
